The record followed here is ChEMBL document CHEMBL1143122, “Novel analogs of D-e-MAPP and B13. Part 1: synthesis and evaluation as potential anticancer agents” (Bioorg Med Chem, 2008).

For orientation: IC50 means the concentration that gives 50% inhibition. Read a low IC50 as higher potency.

The subject of one data set is MCF7. Briefly: Antiproliferative activity against human MCF7 cells after 48 hrs. The following applies: MCF7, 48 h. It is filed as functional, cell-based.
Consider `CCCCCCCCCCCCCC(=O)N[C@H](CO)[C@H](O)c1ccc(NC(=O)CCCCC[n+]2ccccc2)cc1.[Br-]`, for which it took 20 µM to reach half-maximal inhibition (IC50).

`CCCCCCCCCCCCCC(=O)N(C)[C@H](C)[C@@H](O)c1ccccc1`: the IC50 was more than 10 µM.

On to `CCCCCCCCCCCCNC(=O)N[C@@H](CO)[C@@H](O)c1ccc([N+](=O)[O-])cc1`, for which the IC50 is more than 10 µM.

`CCCCCCCCCCCCCC(=O)N(C)[C@H](C)[C@H](O)c1ccccc1` had an IC50 of more than 10 µM.

As to `CCCCCCCCCCCCCC(=O)N(C)[C@@H](C)[C@H](O)c1ccccc1`, the IC50 is more than 10 µM.

`CCCCCCCCCCCCNC(=O)N[C@H](C)[C@@H](O)c1ccccc1`: the IC50 is more than 10 µM.

`CCCCCCCCCCCCCC(=O)N(C)[C@@H](C)[C@@H](O)c1ccccc1` had an IC50 of more than 10 µM.

`CCCCCCCCCCCCNC(=O)N[C@@H](C)[C@H](O)c1ccccc1` had an IC50 of more than 10 µM.

The compound `CCCCCCCCCCCCN[C@H](C)[C@@H](O)c1ccccc1` showed an IC50 of 9 µM.

In turn, `CCCCCCCCCCCCNC(=O)N[C@H](CO)[C@H](O)c1ccc([N+](=O)[O-])cc1` returned an IC50 of more than 10 µM.

As to `CCCCCCCCCCCCCC(=O)N[C@H](CO)[C@H](O)c1ccc([N+](=O)[O-])cc1`, the IC50 turned out to be 14 µM. That is a double-digit micromolar value.

Regarding `CCCCCCCCCCCCCC(=O)N[C@H](C)[C@@H](O)c1ccccc1`, the IC50 was 30 µM.

The subject of the next data set is MCF7. Briefly: Drug level in human MCF7 cells at 10 uM per 10^6 cells after 0.5 hrs. It is filed as ADME, cell-based. The following applies: mcf7, 0.5 h. The gist of the method:
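MCF7 cells kept in RPMI 1640 with 10% fetal calf serum at 37 °C, 5% CO2, then treated with 10 μM analog. Intracellular analog measured over time by HPLC-MS in positive-ion MRM mode. Quantified against calibration curves made by spiking an artificial matrix with standards plus internal standard, using analyte/IS peak-area ratios and linear regression. Reported as pmol per 1×10^6 cells.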
In the case of `CCCCCCCCCCCCCC(=O)N[C@H](CO)[C@H](O)c1ccc(NC(=O)CCCCC[n+]2ccccc2)cc1.[Br-]`, the Drug uptake was determined as 800 pmol.
